According to ChEMBL document CHEMBL1142379, “Substituted 2-oxo-azepane derivatives are potent, orally active gamma-secretase inhibitors” (Bioorg Med Chem Lett, 2008):
pIC50: −log10 of the molar value. Active and inactive are the calls of the source. The rule behind the calls is not given here.

Experiments:
Gamma-secretase = experiment: Inhibition of human gamma secretase in HEK293 cells assessed as reduction of amyloid beta level by ELISA; assay type: cell-based
[1] = Clearance in mouse microsomes assessed per mg of protein; assay type: ADME, Liver, Microsome
Summary of the method: (§1)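 Intrinsic clearance in human and mouse liver microsomes, expressed as µl/min/mg protein.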

[2] = Clearance in human microsomes assessed per mg of protein; assay type: ADME, Microsome; summary of the method: as §1
[3] = Drug level in PS2APP transgenic mouse brain at 20 mg/kg, po after 2 hrs; assay type: ADME, organism-based; set-up: dose 20 mg/kg, route oral; conditions: read-out: Drug uptake
Summary of the method: (§2)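 Single 20 mg/kg oral dose in mice; plasma and brain concentrations taken at 2 h, brain/plasma ratio calculated; N = 3.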

LLC-PK1 [4] = experiment: Ratio of permeability from basolateral to apical over apical to basolateral side of the pig LLC-PK1 cell transfected with human MDR1 at 1 uM in presence of elacridar; assay type: ADME, cell-based, Sus scrofa; conditions: llc-pk1, 1 µM
Summary of the method: (§3)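 Bidirectional transport across LLC-PK1 monolayers exogenously expressing human MDR1 (P-gp), compound at 1 μM; apical-to-basolateral and reverse permeabilities measured, export ratio derived; run with and without elacridar (5 μM) as transport inhibitor. Passive permeability estimated from experiments with active transport inhibited.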

MDR1 = experiment: Permeability from apical to basolateral side of pig LLC-PK1 cell transfected with human MDR1; assay type: ADME, cell-based, Sus scrofa; conditions: read-out: permeability; summary of the method: as §3
Mus musculus [5] = experiment: Inhibition of human gamma secretase expressed in PS2APP transgenic mouse at 20 mg/kg, po after 3 days; assay type: functional, organism-based; set-up: dose 20 mg/kg
Summary of the method: (§4)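 PS2APP transgenic mice (human APP driven by neuron-specific Thy1 promoter) dosed 3 × 20 mg/kg po or ip; γ-secretase inhibition read as accumulation of CTFβ in total brain by Western blot, chemiluminescent band quantified and normalized to an endogenous control protein; reference inhibitor LY411575.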

[6] = Ratio of drug level in brain to plasma in PS2APP transgenic mouse at 20 mg/kg, po after 2 hrs; assay type: ADME, organism-based; set-up: dose 20 mg/kg, route oral; conditions: read-out: BPR; summary of the method: as §2
LLC-PK1 [7] = experiment: Ratio of permeability from basolateral to apical over apical to basolateral side of the pig LLC-PK1 cell transfected with human MDR1 at 1 uM; assay type: ADME, cell-based, Sus scrofa; conditions: llc-pk1, 1 µM; summary of the method: as §3
[8] = Distribution coefficient, log D of the compound; assay type: physicochemical; conditions: octanol/water
[9] = Solubility of the compound; assay type: physicochemical
Mus musculus [10] = experiment: Inhibition of human gamma secretase expressed in PS2APP transgenic mouse at 20 mg/kg, ip after 3 days; assay type: functional, organism-based; set-up: dose 20 mg/kg; summary of the method: as §4

Row | SMILES | pIC50 (Gamma-secretase) | microsomal CLint [1] [µL/min/mg] | microsomal CLint [2] [µL/min/mg] | other results
1 | O=C(NC1CC1)c1ccc(CN(C2CCCCNC2=O)S(=O)(=O)c2ccc(Cl)cc2)cc1 (centres undefined) | 6.77 |  |  | 
2 | COc1ccc(CN([C@@H]2CC(F)(F)CCNC2=O)S(=O)(=O)c2ccc(Cl)cc2)c(F)c1 | 7.70 | 105 | 13 | 
3 | COc1ccc(CN(C2CCCCNC2=O)S(=O)(=O)c2ccc(Cl)cc2)c(F)c1 (centres undefined) | 6.82 |  |  | 
4 | COc1ccc(CN(C2CCCCNC2=O)S(=O)(=O)c2ccc(Cl)cc2)cn1 (centres undefined) | 6.05 |  |  | 
5 | COc1ccc(CN([C@@H]2CC(F)(F)CCNC2=O)S(=O)(=O)c2ccc(Cl)cc2)cn1 | 7.52 | 72 | 9 | concentration at 2 h [3]: 60 ng/g; Ratio (LLC-PK1 [4]): 1; Papp A→B (MDR1): 28 ×10⁻⁶ cm/s; Activity (Mus musculus [5]): Active; Kp at 2 h [6]: 0.06; Ratio (LLC-PK1 [7]): 2.2
6 | O=C(NC1CC1)c1ccc(CN([C@@H]2CCC(F)(F)CNC2=O)S(=O)(=O)c2ccc(Cl)cc2)cc1 |  | 5.4 |  | 
7 | CC(C)C[C@H](C(=O)NO)N(Cc1ccc2c(c1)OCO2)S(=O)(=O)c1ccc(Cl)cc1 | 5.59 |  |  | 
8 | CN(C)C(=O)c1ccc(CN(C2CCCCNC2=O)S(=O)(=O)c2ccc(Cl)cc2)cc1 (centres undefined) | 5.70 |  |  | 
9 | CC1(C)CCNC(=O)C(N(Cc2ccc(C(=O)NC3CC3)cc2)S(=O)(=O)c2ccc(Cl)cc2)C1 (centres undefined) | 8.22 | 191 | 45 | 
10 | CC(C)(C)C1CCNC(=O)C(N(Cc2ccc(C(=O)NC3CC3)cc2)S(=O)(=O)c2ccc(Cl)cc2)C1 (racemic) | 6.92 | 110 | 93 | 
11 | O=C(NC1CC1)c1ccc(CN(C2CC(C(F)(F)F)CCNC2=O)S(=O)(=O)c2ccc(Cl)cc2)cc1 (racemic) | 7.70 | 39 | 19 | 
12 | O=C(NC1CC1)c1ccc(CN([C@@H]2CC(F)(F)CCNC2=O)S(=O)(=O)c2ccc(Cl)cc2)cc1 | 8.40 | 2.2 | 1.9 | Activity (Mus musculus [10]): inactive; Activity (Mus musculus [5]): inactive
13 | NC(=O)c1ccc(CN([C@@H]2CCCCNC2=O)S(=O)(=O)c2ccc(Cl)cc2)cc1 | 7.10 |  |  | 
14 | CC1(C)CCCC(N(Cc2ccc(C(=O)NC3CC3)cc2)S(=O)(=O)c2ccc(Cl)cc2)C(=O)N1 (centres undefined) | < 4.70 |  |  | 
15 | COc1ccc(CN([C@@H]2CC(F)(F)CCNC2=O)S(=O)(=O)c2ccc(Cl)cc2)c(F)c1F |  | 121 | 19 | Kp at 2 h [6]: < 0.1

More lines, main results first:

Row | pIC50 (Gamma-secretase) | microsomal CLint [1] [µL/min/mg] | microsomal CLint [2] [µL/min/mg] | SMILES | other results
16 | 5.46 |  |  | CC1(C)CCC(N(Cc2ccc(C(=O)NC3CC3)cc2)S(=O)(=O)c2ccc(Cl)cc2)C(=O)NC1 (centres undefined) | 
17 | 7.40 | 203 | 51 | CC(C)C1CCNC(=O)C(N(Cc2ccc(C(=O)NC3CC3)cc2)S(=O)(=O)c2ccc(Cl)cc2)C1 (racemic) | 
18 | 8.10 | 282 | 34 | CC(C)C[C@H](C(N)=O)N(Cc1ccc2c(c1)OCO2)S(=O)(=O)c1ccc(Cl)cc1 | logD [8]: > 3; solubility [9]: < 1 µg/mL
19 | 6.85 |  |  | O=C(O)CCc1ccc(CN([C@@H]2CCCCNC2=O)S(=O)(=O)c2ccc(Cl)cc2)cc1 | 
20 | 7.82 | 655 | 36 | CC1(C)CCNC(=O)[C@H](N(Cc2ccc(C(=O)NC3CC3)cc2)S(=O)(=O)c2ccc(Cl)cc2)C1 | 
21 | 4.85 |  |  | O=C1NCCCC1N(Cc1ccc2c(c1)OCO2)S(=O)(=O)c1ccc(Cl)cc1 (centres undefined) | 
22 | 6.41 |  |  | CC1(C)CCCNC(=O)C1N(Cc1ccc(C(=O)NC2CC2)cc1)S(=O)(=O)c1ccc(Cl)cc1 (centres undefined) | 
23 | < 4.70 |  |  | O=C1NCCC1N(Cc1ccc2c(c1)OCO2)S(=O)(=O)c1ccc(Cl)cc1 (centres undefined) | 
24 | 5.05 |  |  | O=C1NCCCCCC1N(Cc1ccc2c(c1)OCO2)S(=O)(=O)c1ccc(Cl)cc1 (centres undefined) | 
